Measured values reported in ChEMBL document CHEMBL2401699, “4-Amino-7-chloroquinolines: probing ligand efficiency provides botulinum neurotoxin serotype A light chain inhibitors with significant antiprotozoal activity” (J Med Chem, 2013).

Key:
Plasmodium falciparum [1] = assay: Antimalarial activity against chloroquine-sensitive Plasmodium falciparum D6 after 72 hrs by MSF assay; format: functional, organism-based; settings: D6, 72 h
Plasmodium falciparum [2] = assay: Antimalarial activity against chloroquine-resistant Plasmodium falciparum W2 after 72 hrs by MSF assay; format: functional, organism-based; settings: W2, 72 h
[3] = Selectivity index, ratio of IC50 for human HepG2 cells to IC50 for Plasmodium falciparum TM91C235; format: toxicity, cell-based; settings: read-out: Ratio IC50
[4] = Selectivity index, ratio of IC50 for human HepG2 cells to IC50 for Plasmodium falciparum W2; format: toxicity, cell-based; settings: read-out: Ratio IC50
HepG2 = assay: Cytotoxicity against human HepG2 cells after 48 hrs by MTT assay; format: cell-based; settings: HepG2, 48 h
[5] = biological target: Botulinum neurotoxin type A (Clostridium botulinum) (UniProt P0DPI0); assay: Inhibition of Clostridium botulinum recombinant BoNT/A light chain at […] by reverse-phase HPLC analysis
Botulinum neurotoxin type A (Clostridium botulinum), sequence (P0DPI0 2-448 limits assumed): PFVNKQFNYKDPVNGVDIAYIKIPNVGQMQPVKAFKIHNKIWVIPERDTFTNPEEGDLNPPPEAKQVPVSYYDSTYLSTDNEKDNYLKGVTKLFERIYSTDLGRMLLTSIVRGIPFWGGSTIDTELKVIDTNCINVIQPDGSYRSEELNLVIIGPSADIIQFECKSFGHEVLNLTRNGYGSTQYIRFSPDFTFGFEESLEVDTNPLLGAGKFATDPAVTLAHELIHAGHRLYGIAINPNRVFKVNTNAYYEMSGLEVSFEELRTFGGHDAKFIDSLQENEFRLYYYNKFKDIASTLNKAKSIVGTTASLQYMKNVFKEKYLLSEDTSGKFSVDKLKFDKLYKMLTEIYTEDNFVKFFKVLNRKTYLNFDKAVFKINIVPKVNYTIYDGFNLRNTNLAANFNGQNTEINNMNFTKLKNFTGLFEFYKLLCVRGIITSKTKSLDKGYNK
Outline: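 Recombinant BoNT/A light chain was tested with a synthetic SNAP-25 187–203 peptide substrate (N-acetylated, C-aminated). The mix held 40 mM HEPES-0.05% Tween pH 7.3, 0.5 mg/ml BSA, 1 mM DTT, excess zinc and 20 µM inhibitor, at 37 °C, quenched with TFA. Cleaved and uncleaved peptide were separated by reverse-phase HPLC, and peak areas gave reaction rates and % inhibition.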

Plasmodium falciparum [6] = assay: Antimalarial activity against multi drug resistant Plasmodium falciparum TM91C235 after 72 hrs by MSF assay; format: functional, organism-based; settings: TM91C235, 72 h
[7] = Selectivity index, ratio of IC50 for human HepG2 cells to IC50 for Plasmodium falciparum D2; format: toxicity, cell-based; settings: read-out: Ratio IC50
Plasmodium falciparum [8] = assay: Antimalarial activity against multidrug-resistant Plasmodium falciparum TM90C2A after 72 hrs by MSF assay; format: functional, organism-based
Outline: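 P. falciparum cultures at late-ring or early-trophozoite stage, 0.3% starting parasitemia and 2% hematocrit, were grown in plates predosed with quadruplicate 12-point two-fold dilutions in DMSO (final […]). Incubation was 72 h at 37 °C in 5% CO2/5% O2/90% N2. Lysis buffer with SYBR Green I (final 10x) was added, then 24 h dark at room temperature and fluorescence read. IC50/IC90 came from sigmoidal variable-slope nonlinear regression.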

Plasmodium falciparum [9] = assay: Ratio of mefloquine IC50 to compound IC50 against Plasmodium falciparum TM91C235; format: functional
[10] = (§1) Half life in mouse liver microsomes at 10 uM by LC-MS/MS analysis; format: ADME, Microsome; settings: liver microsomes
[11] = (§2) Half life in human liver microsomes at 10 uM by LC-MS/MS analysis; format: ADME, Microsome; settings: liver microsomes
Plasmodium falciparum [12] = assay: Antimalarial activity against multidrug-resistant Plasmodium falciparum TM90C2B after 72 hrs by MSF assay; format: functional, organism-based
Liver = assay: as §1; format: ADME, Microsome; settings: microsomes, 10 µM
Liver microsomes = assay: as §2; format: ADME, Microsome; settings: microsomes, 10 µM

CC(C)(C)c1ccc(CNCCCNc2ccnc3cc(Cl)ccc23)cc1
IC50 (Plasmodium falciparum [1]): 0.0217 µM
IC50 (Plasmodium falciparum [2]): 0.0484 µM
selectivity ratio [3]: 68
selectivity ratio [4]: 45
IC50 (HepG2): 2.17 µM
inhibition [5]: 50.3%
IC50 (Plasmodium falciparum [6]): 0.0319 µM
selectivity ratio [7]: 100

O[C@@H](c1cc(C(F)(F)F)nc2c(C(F)(F)F)cccc12)[C@H]1CCCCN1 (racemic)
IC90 (Plasmodium falciparum [1]): 0.0437 µM
IC50 (Plasmodium falciparum [8]): 0.0511 µM
inhibition [5]: 28%

Fc1ccc(CNCCNc2ccnc3cc(Cl)ccc23)cc1
IC50 (Plasmodium falciparum [1]): 0.0264 µM
IC50 (Plasmodium falciparum [2]): 0.0458 µM
selectivity ratio [3]: 291
selectivity ratio [4]: 350
IC50 (HepG2): 16 µM
inhibition [5]: 68%
IC50 (Plasmodium falciparum [6]): 0.0552 µM
selectivity ratio [7]: 608

Clc1ccc2c(NCCNCc3ccc(Br)cc3)ccnc2c1
IC50 (Plasmodium falciparum [1]): 0.0041 µM
IC50 (Plasmodium falciparum [2]): 0.00947 µM
Ratio IC50 (Plasmodium falciparum [9]): 4
selectivity ratio [3]: 660
selectivity ratio [4]: 695
IC50 (HepG2): 6.58 µM
inhibition [5]: 69%
IC50 (Plasmodium falciparum [6]): 0.00998 µM
selectivity ratio [7]: 1610
half-life at 10 µM [10]: 1 h
half-life at 10 µM [11]: 1 h

Fc1ccc(CNCCCNc2ccnc3cc(Cl)ccc23)cc1
IC50 (Plasmodium falciparum [1]): 0.0131 µM
IC50 (Plasmodium falciparum [2]): 0.0494 µM
selectivity ratio [3]: 185
selectivity ratio [4]: 110
IC50 (HepG2): 5.43 µM
inhibition [5]: 50.1%
IC50 (Plasmodium falciparum [6]): 0.0294 µM
selectivity ratio [7]: 415

Clc1ccc2c(NCCCNCc3ccc(Br)cc3)ccnc2c1
IC50 (Plasmodium falciparum [1]): 0.00395 µM
IC90 (Plasmodium falciparum [1]): 0.00445 µM
IC50 (Plasmodium falciparum [2]): 0.00593 µM
IC90 (Plasmodium falciparum [2]): 0.00741 µM
IC50 (HepG2): 4.95 µM
IC50 (Plasmodium falciparum [8]): 0.00716 µM
inhibition [5]: 68%
IC50 (Plasmodium falciparum [6]): 0.00618 µM
IC90 (Plasmodium falciparum [6]): 0.00766 µM
IC50 (Plasmodium falciparum [12]): 0.00791 µM
IC90 (Plasmodium falciparum [12]): 0.0121 µM
half-life at 10 µM [10]: 1 h
half-life at 10 µM [11]: 1 h

COc1ccc(CNCCNc2ccnc3cc(Cl)ccc23)cc1
IC50 (Plasmodium falciparum [1]): 0.00322 µM
IC50 (Plasmodium falciparum [2]): 0.0143 µM
Ratio IC50 (Plasmodium falciparum [9]): 4
selectivity ratio [3]: 362
selectivity ratio [4]: 406
IC50 (HepG2): 5.82 µM
inhibition [5]: 18%
IC50 (Plasmodium falciparum [6]): 0.0161 µM
selectivity ratio [7]: 1810
t1/2 (Liver): 0.1 h
t1/2 (Liver microsomes): 0.45 h

Clc1ccc2c(NCCCNCc3cccnc3)ccnc2c1
IC50 (Plasmodium falciparum [2]): 0.26 µM
selectivity ratio [3]: 317
selectivity ratio [4]: 90
IC50 (HepG2): 23.3 µM
inhibition [5]: 39.9%
IC50 (Plasmodium falciparum [6]): 0.0734 µM
half-life at 10 µM [10]: 1 h
half-life at 10 µM [11]: 1 h

Clc1ccc2c(NCCCNCc3ccncc3)ccnc2c1
IC50 (Plasmodium falciparum [1]): 0.00865 µM
IC50 (Plasmodium falciparum [2]): 0.204 µM
selectivity ratio [3]: 469
selectivity ratio [4]: 176
IC50 (HepG2): 35.9 µM
inhibition [5]: 42.3%
IC50 (Plasmodium falciparum [6]): 0.0764 µM
selectivity ratio [7]: 4150
t1/2 (Liver): 0.15 h
t1/2 (Liver microsomes): 0.15 h

Clc1ccc2c(NCCNCc3ccccc3)ccnc2c1
IC50 (Plasmodium falciparum [1]): 0.00641 µM
IC90 (Plasmodium falciparum [1]): 0.00962 µM
IC50 (Plasmodium falciparum [2]): 0.0109 µM
IC50 (HepG2): 19.4 µM
IC50 (Plasmodium falciparum [8]): 0.00994 µM
inhibition [5]: 52%
IC50 (Plasmodium falciparum [6]): 0.00738 µM
IC90 (Plasmodium falciparum [6]): 0.0093 µM
IC50 (Plasmodium falciparum [12]): 0.0093 µM
IC90 (Plasmodium falciparum [12]): 0.0125 µM
t1/2 (Liver): 0.383 h
half-life at 10 µM [11]: 1 h

Clc1ccc2c(NCCNCc3cccnc3)ccnc2c1
IC50 (Plasmodium falciparum [1]): 0.0534 µM
IC50 (Plasmodium falciparum [2]): 0.225 µM
selectivity ratio [3]: 882
selectivity ratio [4]: 426
IC50 (HepG2): 95.9 µM
inhibition [5]: 25%
IC50 (Plasmodium falciparum [6]): 0.109 µM
selectivity ratio [7]: 1800

Clc1ccc2c(NCCNCc3ccncc3)ccnc2c1
IC50 (Plasmodium falciparum [1]): 0.0607 µM
IC50 (Plasmodium falciparum [2]): 0.375 µM
selectivity ratio [3]: 752
selectivity ratio [4]: 409
IC50 (HepG2): 153 µM
inhibition [5]: 24%
IC50 (Plasmodium falciparum [6]): 0.204 µM
selectivity ratio [7]: 2530

C[C@@H]1CC[C@H]2[C@@H](C)C(=O)O[C@@H]3O[C@@]4(C)CC[C@@H]1[C@]32OO4 [ARTEMISININ]
IC50 (Plasmodium falciparum [1]): 0.009 µM
IC50 (Plasmodium falciparum [2]): 0.0067 µM
IC50 (Plasmodium falciparum [6]): 0.013 µM

COc1ccncc1CNCCNc1ccnc2cc(Cl)ccc12
IC50 (Plasmodium falciparum [2]): 0.019 µM
inhibition [5]: 19%
IC50 (Plasmodium falciparum [6]): 0.00729 µM
t1/2 (Liver): 0.383 h
t1/2 (Liver microsomes): 0.633 h

COc1ccncc1CNCCCNc1ccnc2cc(Cl)ccc12
IC50 (Plasmodium falciparum [1]): 0.00476 µM
IC50 (Plasmodium falciparum [2]): 0.0869 µM
selectivity ratio [3]: 93
selectivity ratio [4]: 57
IC50 (HepG2): 4.97 µM
inhibition [5]: 43.2%
IC50 (Plasmodium falciparum [6]): 0.0532 µM
selectivity ratio [7]: 1040
half-life at 10 µM [10]: 1 h
half-life at 10 µM [11]: 1 h

CCN(CC)CCCC(C)Nc1ccnc2cc(Cl)ccc12 (centres undefined) [CHLOROQUINE PHOSPHATE]
IC90 (Plasmodium falciparum [1]): 0.0192 µM
IC90 (Plasmodium falciparum [2]): 0.943 µM
inhibition [5]: 7%
IC90 (Plasmodium falciparum [6]): 0.476 µM
IC90 (Plasmodium falciparum [12]): 0.602 µM

Clc1ccc2c(NCCNCc3cnccc3Cl)ccnc2c1
IC50 (Plasmodium falciparum [1]): 0.0638 µM
IC50 (Plasmodium falciparum [2]): 0.141 µM
selectivity ratio [3]: 78
selectivity ratio [4]: 46
IC50 (HepG2): 6.5 µM
inhibition [5]: 23%
IC50 (Plasmodium falciparum [6]): 0.0833 µM
selectivity ratio [7]: 102
t1/2 (Liver): 0.617 h
t1/2 (Liver microsomes): 0.167 h

Clc1ccc2c(NCCCNCc3cnccc3Cl)ccnc2c1
IC50 (Plasmodium falciparum [1]): 0.0257 µM
IC50 (Plasmodium falciparum [2]): 0.073 µM
selectivity ratio [3]: 121
selectivity ratio [4]: 52
IC50 (HepG2): 3.76 µM
inhibition [5]: 35.9%
IC50 (Plasmodium falciparum [6]): 0.031 µM
selectivity ratio [7]: 146
t1/2 (Liver): 0.317 h
t1/2 (Liver microsomes): 0.267 h

COc1ccc(CNCCCNc2ccnc3cc(Cl)ccc23)cc1
IC50 (Plasmodium falciparum [1]): 0.00618 µM
IC50 (Plasmodium falciparum [2]): 0.0562 µM
selectivity ratio [3]: 95
selectivity ratio [4]: 86
IC50 (HepG2): 4.81 µM
inhibition [5]: 14%
IC50 (Plasmodium falciparum [6]): 0.0506 µM
selectivity ratio [7]: 778
t1/2 (Liver): 0.3 h
t1/2 (Liver microsomes): 1 h

Clc1ccc2c(NCCCNCc3ccccc3)ccnc2c1
IC50 (Plasmodium falciparum [1]): 0.0172 µM
IC50 (Plasmodium falciparum [2]): 0.0522 µM
selectivity ratio [3]: 73
selectivity ratio [4]: 56
IC50 (HepG2): 2.91 µM
inhibition [5]: 51.8%
IC50 (Plasmodium falciparum [6]): 0.0399 µM
selectivity ratio [7]: 169
half-life at 10 µM [10]: 1 h
half-life at 10 µM [11]: 1 h

CC(C)(C)c1ccc(CNCCNc2ccnc3cc(Cl)ccc23)cc1
IC50 (Plasmodium falciparum [1]): 0.0242 µM
IC50 (Plasmodium falciparum [2]): 0.0424 µM
selectivity ratio [3]: 419
selectivity ratio [4]: 245
IC50 (HepG2): 10.4 µM
inhibition [5]: 47%
IC50 (Plasmodium falciparum [6]): 0.0247 µM
selectivity ratio [7]: 429
